Compounds with a hit are over-represented: about 2.3% of the library has one in this group of screens.
TRPC4 agonist: TRPC4 (mouse) channel activation | Q9QUQ5 | HEK293 TRPC4beta/mu-opioid, Fluo4 calcium fluorescence; stronger effect = higher value | B-score at 10 µM | actives 0.49% (n = 310,000);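 active = B-score above 5 SD of library B-scores, and initial fluorescence ratio not above library mean plus 5 SD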;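 note: positive B-score marks a calcium rise read as TRPC4 activation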
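Test system: HEK293 cells stably co-expressing mouse TRPC4beta and mu-opioid receptor | Schedule: Fluo4 dye loading 45 min at room temperature, 110 s recording | Measured by: Kinetic Fluo4 calcium fluorescence, 5 s baseline at 1 Hz | Evaluation: B score of integrated ratio | Controls: Buffer (low) and maximal DAMGO (high)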
TRPC4 potent: allosteric potentiators of mouse TRPC4 channel; Q9QUQ5; HEK293 TRPC4beta/mu-opioid, DAMGO EC20, Fluo-4 Ca2+ flux; stronger effect = higher value; actives 0.42% (n = 310,000); B-score at 10 µM;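 active = B-score of calcium response area above 5 SD of library B-scores, with initial fluorescence ratio within 5 SD of library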;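 note: B-score of integrated fluorescence ratio over time as area under calcium response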
TRPC6 inhibitor: inhibitors of mouse TRPC6 channel. HEK293-TRPC6, membrane potential dye, ACh-evoked depolarization; stronger effect = lower value. B-score at 10 µM. actives 1.1% (n = 310,000). AID 2553;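 active = B-score under library mean minus 3 SD, initial fluorescence not abnormally high, positive integrated signal ratio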;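 note: B-score derived from integrated fluorescence ratio over the kinetic read; more negative B-score means stronger inhibition of depolarization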
Target sequence (Q61143 whole entry, looked up): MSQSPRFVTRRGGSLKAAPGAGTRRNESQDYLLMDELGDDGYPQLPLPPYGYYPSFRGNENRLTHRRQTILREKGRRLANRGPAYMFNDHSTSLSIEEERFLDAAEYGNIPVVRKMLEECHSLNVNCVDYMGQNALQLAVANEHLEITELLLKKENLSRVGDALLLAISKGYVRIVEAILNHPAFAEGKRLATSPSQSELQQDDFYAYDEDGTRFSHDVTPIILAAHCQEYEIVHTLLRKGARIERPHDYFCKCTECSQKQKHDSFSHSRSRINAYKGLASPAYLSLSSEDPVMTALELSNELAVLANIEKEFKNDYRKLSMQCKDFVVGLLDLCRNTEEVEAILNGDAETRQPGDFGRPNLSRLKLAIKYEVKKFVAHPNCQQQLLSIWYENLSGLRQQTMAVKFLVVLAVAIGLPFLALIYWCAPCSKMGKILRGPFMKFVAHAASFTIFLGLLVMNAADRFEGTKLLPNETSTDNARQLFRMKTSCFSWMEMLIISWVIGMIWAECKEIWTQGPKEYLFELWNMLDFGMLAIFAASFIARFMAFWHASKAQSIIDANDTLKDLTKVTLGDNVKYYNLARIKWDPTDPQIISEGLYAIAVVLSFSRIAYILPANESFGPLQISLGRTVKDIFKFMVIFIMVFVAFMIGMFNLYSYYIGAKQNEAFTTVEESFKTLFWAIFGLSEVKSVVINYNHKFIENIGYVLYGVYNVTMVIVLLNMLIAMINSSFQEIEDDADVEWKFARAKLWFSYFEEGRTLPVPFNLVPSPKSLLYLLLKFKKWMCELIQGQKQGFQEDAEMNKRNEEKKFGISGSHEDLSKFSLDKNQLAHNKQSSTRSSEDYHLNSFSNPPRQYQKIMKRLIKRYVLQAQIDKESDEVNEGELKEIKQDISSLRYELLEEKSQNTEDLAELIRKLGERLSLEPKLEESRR
TRPC6 activator: activators of mouse TRPC6 channel; Q61143; HEK293-TRPC6 membrane potential dye fluorescence; stronger effect = higher value; B-score at 10 µM; AID 2550; actives 0.13% (n = 310,000);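 active = B-score of the integrated fluorescence ratio above library mean plus 3 SD, and starting fluorescence ratio within library mean plus 5 SD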;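 note: higher score means more depolarization so channel activation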
TRPC4 inh: inhibitors of mouse TRPC4 channel | actives 0.39% (n = 300,000) | HEK293 TRPC4beta/mu-opioid, DAMGO-evoked Fluo4 calcium flux; stronger effect = lower value | B-score at 10 µM | Q9QUQ5 | AID 2247;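 active = B-score over 3 SD under the library average, no early fluorescence shift, positive overall ratio signal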
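Signal: kinetic Fluo4 fluorescence imaging of calcium influx. Material: stable TRPC4beta/mu-opioid receptor HEK293 cells. Probe or stimulus: DAMGO in two steps, submaximal then maximal.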
TRPC4 spec 2: mouse TRPC4 off-target activity of TRPC6 inhibitors, second screen; inhibition, % at 10 µM; actives 42% (n = 920); shares compounds with TRPC6 inhibitor; HEK293 TRPC4/MOR, membrane potential dye fluorescence; channel activated by saturating DAMGO dose;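 active = compounds whose fluorescence signal differed from control wells by over 3 SD, either direction, in both duplicate plates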
TRPC4 spec: tests whether TRPC6 inhibitors also affect mouse TRPC4; shares compounds with TRPC6 inhibitor; HEK293 TRPC4/mu-opioid, membrane potential fluorescence; activity change, negative = inhibition, % at 10 µM; actives 61% (n = 920);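 active = rise or fall in signal beyond 3 SD of buffer-only wells in both replicate plates, either sign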;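 note: integrated kinetic ratio of fluorescence range over baseline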
HEK293 MPD ctr 2-1: parental HEK293 nonspecific activity of TRPC6 inhibitors, second screen; parental HEK293 membrane potential dye fluorescence; maximal acetylcholine challenge after compound addition; actives 31% (n = 920); signal change vs control, % at 10 µM; shares compounds with TRPC6 inhibitor;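 active = membrane potential signal moving either way by over 3 SD of the maximum-effect control, in both duplicate plates, meaning non-specific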
HEK293 MPD ctr-1: counter-screen for TRPC6 inhibitors: effect in parental HEK293 cells | shares compounds with TRPC6 inhibitor | parental HEK293 membrane potential dye fluorescence | membrane potential signal change, % at 10 µM | actives 60% (n = 920);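 active = membrane potential signal shifting up or down by more than 3 SD of buffer-only wells, on both duplicate plates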
HEK293 MPD ctr-2: checks TRPC6 modulator effects in parental HEK293 cells. shares compounds with TRPC6 inhibitor. membrane potential dye fluorescence. membrane potential signal change, % at 10 µM. actives 51% (n = 2,400). AID 488924;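 active = membrane potential signal moves up or down beyond 5 SD from buffer-only wells, on both duplicate plates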
HEK293 MPD ctr 2-2: second counter-screen for TRPC6 modulators: effect in parental HEK293 cells; shares compounds with TRPC6 inhibitor; membrane potential dye fluorescence; after compound, maximal acetylcholine stimulation; inhibition, % at 10 µM; actives 14% (n = 2,400);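 active = membrane potential signal drops by more than 5 SD from the mean control signal, in both duplicate plates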;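 note: plate controls were acetylcholine ECmax control wells for no effect and buffer only wells for full effect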
TRPC4/MOR mod: mouse TRPC4 off-target activity of TRPC6 modulators; shares compounds with TRPC6 inhibitor; HEK293 TRPC4/mu-opioid, membrane potential fluorescence; percent change from control (negative = decrease, positive = increase), % at 10 µM; actives 69% (n = 2,400); AID 488927;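 active = membrane potential signal moved up or down beyond 5 SD of buffer control wells, in both duplicate plates, actives on both sides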;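 note: plate controls were assay buffer wells for no effect and DAMGO maximal-effect wells for full effect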
TRPC4 ctr inh 2: mouse TRPC4 off-target activity of TRPC6 modulators, second screen; HEK293 TRPC4/mu-opioid, membrane potential dye fluorescence; stimulated with maximal-effect DAMGO; actives 55% (n = 2,400); AID 488928; inhibition, % at 10 µM; shares compounds with TRPC6 inhibitor;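 active = drop in membrane potential signal beyond 5 SD of the control wells in both duplicate plates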;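 note: TRPC4 counter screen for TRPC6 hits run under conditions tuned for TRPC6 not TRPC4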
TRPC6 block conf: mouse TRPC6 inhibitor confirmation | shares compounds with TRPC6 inhibitor | HEK293-TRPC6, membrane potential dye, ACh-evoked depolarization | inhibition, % at 10 µM | actives 43% (n = 3,300) | AID 488960;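 active = fluorescence ratio falls more than 5 SD below the full-stimulation control mean, in both duplicate runs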;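 note: integrated fluorescence ratio of peak minus minimum over baseline after agonist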
TRPC6 act confirm: mouse TRPC6 activator confirmation. AID 488961. actives 11% (n = 2,800). HEK293-TRPC6 membrane potential dye fluorescence, FDSS. shares compounds with TRPC6 inhibitor. activation, % at 10 µM;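 active = ratio signal rise beyond 5 SD above unstimulated control wells' mean, seen in both duplicate runs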;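 note: plate controls were buffer EC0 wells for no effect and acetylcholine ECmax response for full effect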
An asterisk follows results filed as active; i = inactive; nt = no result given; + = active, no number.

SMILES	TRPC4 agonist	TRPC4 potent	TRPC6 inhibitor	TRPC6 activator	TRPC4 inh	HEK293 MPD ctr-2	HEK293 MPD ctr 2-2	TRPC4/MOR mod	TRPC4 ctr inh 2	TRPC6 block conf	TRPC6 act confirm	others
Cc1nn(C(C)C(=O)N2CCN(c3ccccn3)CC2)c(=O)c2cc3occc3n12 (stereo not given)	i	i	i	i	i	nt	nt	nt	nt	nt	nt
COc1ccc(NC(=O)c2c(N)no[n+]2[O-])cc1	i	i	i	i	i	nt	nt	nt	nt	nt	nt
N=c1c(C(=O)NCCN2CCOCC2)cc2c(=O)n3ccccc3nc2n1CCc1ccccc1	i	i	-7.8*	i	i	nt	nt	nt	nt	99%*	i	TRPC4 spec 2=64%*;TRPC4 spec=-20%*;HEK293 MPD ctr 2-1=-78%*;HEK293 MPD ctr-1=-246%*
Cc1cccn2cc(-c3c[nH]c4ccccc34)nc12	i	i	-6.7*	i	-6*	-113%*	i	-28%*	70%*	68%*	i
Cc1ccc(-n2cc(CNCCCn3ccnc3C)c(-c3ccc(F)cc3)n2)cc1	i	i	i	i	i	nt	nt	nt	nt	nt	nt
c1ccc(Cn2nnc3cnccc32)cc1	i	i	-8.1*	i	-5*	nt	nt	nt	nt	i	i	TRPC4 spec 2=i;TRPC4 spec=i;HEK293 MPD ctr 2-1=i;HEK293 MPD ctr-1=i
O=C(CCc1cccc(Cl)c1)N1CCCC(Nc2ccccc2)C1 (stereo not given)	i	i	-8.6*	i	i	nt	nt	nt	nt	55%*	i	TRPC4 spec 2=i;TRPC4 spec=i;HEK293 MPD ctr 2-1=i;HEK293 MPD ctr-1=i
Cc1cccc(-c2nc(NCCCN3CCOCC3)c3ccccc3n2)c1	i	i	-9.6*	i	i	nt	nt	nt	nt	79%*	i	TRPC4 spec 2=38%*;TRPC4 spec=-21%*;HEK293 MPD ctr 2-1=i;HEK293 MPD ctr-1=-284%*
COc1cccc(CNC23CC4CC(CC(C4)C2)C3)c1OCc1ccccc1	i	i	-7.8*	15*	i	752%*	i	147%*	80%*	78%*	241%*
CCOC(=O)C1=C(COC(=O)c2ccc(Br)o2)NC(=O)NC1C (stereo not given)	i	i	i	i	i	nt	nt	nt	nt	nt	nt
CCCCCNc1nc(N2CCCC2)c2c(c1C#N)CCN(C)C2	i	i	-6.6*	i	i	nt	nt	nt	nt	71%*	i	TRPC4 spec 2=41%*;TRPC4 spec=-22%*;HEK293 MPD ctr 2-1=i;HEK293 MPD ctr-1=-272%*
CCCn1c(=S)[nH]c2cc(C(=O)N(CCO)Cc3ccccc3)ccc2c1=O	i	i	i	i	i	nt	nt	nt	nt	nt	nt
Cc1ccc(S(=O)(=O)/C(C#N)=C/c2c(N3CCN(C)CC3)nc3c(C)cccn3c2=O)cc1	i	i	-6.8*	i	i	i	i	-17%*	83%*	i	i
CC(C)(C)NCc1ccccc1OCc1cccs1	i	i	-9.8*	i	-7*	nt	nt	nt	nt	89%*	nt	TRPC4 spec 2=31%*;TRPC4 spec=38%*;HEK293 MPD ctr 2-1=-20%*;HEK293 MPD ctr-1=21%*
O=[N+]([O-])c1ccc(CN2CCOCCOCCN(Cc3ccc([N+](=O)[O-])cc3)CCOCC2)cc1	i	i	-5.5*	i	i	i	i	-12%*	74%*	46%*	i
c1ccc(CNCCC(Cc2ccccc2)c2ccco2)cc1 (stereo not given)	i	i	i	i	i	nt	nt	nt	nt	nt	nt
O=C(c1cc(Cl)nc2ccccc12)N(Cc1nnc(-c2ccccc2Cl)o1)C1CC1	i	i	i	i	i	nt	nt	nt	nt	nt	nt
COc1ccc(-c2cc(N3CCCC3)n3ncnc3n2)cc1	i	i	-6.5*	i	i	134%*	i	26%*	i	i	nt
c1ccc2c(c1)CCc1ccccc1C2=C1CCNCC1	i	i	-7.2*	i	i	nt	nt	nt	nt	i	i	TRPC4 spec 2=60%*;TRPC4 spec=3.8%*;HEK293 MPD ctr 2-1=i;HEK293 MPD ctr-1=2.8%*
Fc1cccc(C2CCCCN2Cc2nc(C3CC3)no2)c1 (stereo not given)	i	i	i	i	i	nt	nt	nt	nt	nt	nt
Cc1cc(C)c2nc(C)cc(Nc3ccc(C(=O)N(C)C)cc3)c2c1	i	i	-5.4*	i	i	-114%*	i	-22%*	i	i	i
O=C(Nc1ccccc1)N1CCN(c2nc3ccccc3s2)CC1	43*	i	i	i	i	nt	nt	nt	nt	nt	nt
COC(=O)c1ccc2nc(C)cc(Nc3ccc(N(C)C)cc3)c2c1	i	i	i	i	i	nt	nt	nt	nt	nt	nt
CCCCCCOC(=O)C(C#N)c1nc2ccccc2nc1N1CCN(CC)CC1 (stereo not given)	i	i	-5.3*	i	i	i	i	-29%*	70%*	i	i
CCC(C)[C@H]1COCCS(=O)(=O)N1Cc1ccc(Br)cc1 (stereo not given in full)	i	i	i	i	i	nt	nt	nt	nt	nt	nt
CCOC(=O)c1c(NC(=O)COC(=O)CCOc2ccc(OCC)cc2)sc(C(=O)N(C)C)c1C	i	61*	i	13*	i	279%*	i	165%*	72%*	i	124%*
Cc1ccccc1OCC(=O)NCCCNC(=O)c1cccnc1	i	i	i	i	i	nt	nt	nt	nt	nt	nt
O=C(c1ccco1)N1CCN(S(=O)(=O)c2ccc(Oc3ccccc3)cc2)CC1	i	i	-13*	i	i	nt	nt	nt	nt	i	i	TRPC4 spec 2=i;TRPC4 spec=2.1%*;HEK293 MPD ctr 2-1=232%*;HEK293 MPD ctr-1=1.1%*

Compound activity from PubChem BioAssay.
